CHO parental Ca = counter-screen: ATP calcium response change in parental CHO cells | parental CHO-K1, ATP-induced calcium, Fluo-8 fluorescence | inhibition, % at 5.6 µM | 0.63% of 330,000 active;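 active means inhibition above that plate's mean sample inhibition plus 3 SD, cut at about 26% in these data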
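Material: parental CHO cells / Compound: single nominal dose of 5.6 µM per compound / Signal: Fluo-8 fluorescence / Replicates: singlicate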
GPR7 antag = blocks human GPR7 receptor signaling; AID 1861; GPR7-expressing cells, fluorescence antagonist assay; 1.1% of 290,000 active; P48145; inhibition, % at 4.4 µM; in the data active means inhibition above about 16%, passing the limit was not always enough;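 further: cells stimulated with the agonist NPW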
OX1R antag-1 = blocks the human orexin 1 receptor; inhibition, % at 6.6 µM; O43613; OX1R-expressing cells, FRET antagonist read-out; 1.8% of 330,000 active; in the data active means inhibition mostly above about 38%, no sharp cut-off; inactive means mostly below about 40%
Target sequence (O43613 whole entry, looked up): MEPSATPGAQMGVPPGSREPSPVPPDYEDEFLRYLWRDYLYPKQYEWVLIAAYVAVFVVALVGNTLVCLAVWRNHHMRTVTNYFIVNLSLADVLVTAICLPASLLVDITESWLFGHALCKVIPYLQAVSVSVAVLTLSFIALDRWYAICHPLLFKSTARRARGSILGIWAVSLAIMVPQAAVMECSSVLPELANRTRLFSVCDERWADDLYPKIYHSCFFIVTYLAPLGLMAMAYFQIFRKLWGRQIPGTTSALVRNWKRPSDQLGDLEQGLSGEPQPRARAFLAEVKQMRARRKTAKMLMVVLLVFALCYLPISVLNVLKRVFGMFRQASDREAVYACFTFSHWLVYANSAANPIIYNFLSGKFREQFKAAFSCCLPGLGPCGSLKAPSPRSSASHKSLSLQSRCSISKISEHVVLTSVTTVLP
GalR3 antag = human GalR3 antagonism. HEK293 GalR3-CNG cAMP membrane potential fluorescence; galR3 body fused to GalR1 C-terminus. inhibition, % at 3 µM. 0.44% of 360,000 active. O60755;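 active means inhibition above the screen-wide average plus 3 SD, cut at about 13% in these data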;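 further: forskolin and galanin both at EC90 stimulate the cells; cAMP rise reported by CNG channel membrane potential dye signal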
OX1R antag-2 = human HCRTR1 antagonism; O43613; inhibition, % at 5 µM; CHO/OX1R cells, Fluo-8 calcium fluorescence, orexin A; 0.43% of 330,000 active;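 active means inhibition above its plate's threshold, mean inhibition of all tested compounds on the plate plus 3 SD, cut at about 37% in these data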
Large screens that a line does not name were inactive. Hits are enriched below; roughly 3.1% of the tested compounds scored in any of these assays.

CCOc1ccc(NC(=O)COc2nsnc2N2CCOCC2)cc1	none
Cc1nn(-c2ccccc2)c(Cl)c1C(=O)N1CCN(c2ncnc3c2cnn3-c2ccccc2)CC1	CHO parental Ca 78.0, OX1R antag-1 83.4, OX1R antag-2 51.5
COc1ccccc1NC(=O)c1ccccc1-c1nc(-c2ccccc2OC)no1	OX1R antag-1 54.8
Cc1cccc(-n2cnc3c(c2=O)c2nc4ccccc4nc2n3Cc2ccco2)c1	OX1R antag-1 68.9 (no result: GPR7 antag)
CCCn1nc(NS(=O)(=O)c2cccc3nonc23)c2cc3cccc(C)c3nc21	OX1R antag-1 52
Cn1c(SCCN2CCCC2)nnc1C1CCN(S(=O)(=O)c2cccc(F)c2)CC1	none
C=CCN1C(=O)C2(OCCCO2)c2cc(Cl)ccc21	none
Cc1ccnc(NC(=O)c2ccccc2NC(=O)c2ccc(Cl)cc2Cl)c1	none
Cc1cccc(C)c1NC(=O)CN(C)C(=O)c1cccc(NS(=O)(=O)c2ccccc2)c1	none (no result: GPR7 antag)
N#CC1=C(N)NC(SCc2ccc(Cl)cc2)=C(C#N)C12CCCCC2	CHO parental Ca 47, OX1R antag-2 54
O=C(Nc1nnc(C2=COCCO2)o1)c1ccc([N+](=O)[O-])cc1	OX1R antag-1 52
Cc1ccc2[nH]c3c(N4CCCCCC4)ncnc3c2c1	none (no result: CHO parental Ca, OX1R antag-1, GalR3 antag, OX1R antag-2)
CC(=O)Nc1ccc(SCC(=O)c2c(N)n(Cc3ccccc3)c(=O)n(C)c2=O)cc1	none
CN(C)S(=O)(=O)Oc1ccsc1C(=O)Nc1cccc(Cl)c1Cl	CHO parental Ca 46.0
CC(Cc1ccccc1)NC(=O)c1cc([N+](=O)[O-])ccc1Cl (stereo not given)	none
COc1ccc2cc3cc(C(=O)NCCc4ccc(OC)c(OC)c4)oc3nc2c1	none
O=C(N/N=C/c1ccc(OCc2ccccc2)cc1)c1cccs1	OX1R antag-1 60
CCCCOc1ccc(C(=O)N/N=C/c2ccc(OCCN3CCCCC3)c(OC)c2)cc1	none
Cc1ccc(-n2c(-c3ccccc3)c[n+]3c2CCc2ccccc2-3)c(C)c1	CHO parental Ca 54, GPR7 antag 64
COc1ccc(C)cc1NC(=O)CSc1nc2scc(C)c2c(=O)[nH]1	OX1R antag-1 71.1
CC1CCc2cc(F)ccc2N1C(=O)CCl (stereo not given)	none (no result: CHO parental Ca, OX1R antag-1, GalR3 antag, OX1R antag-2)
O=C(Nc1nnc(C2=COCCO2)o1)c1ccc(Cl)cc1	none
CC(=O)OCCCNc1cc(SCc2ccco2)c2nonc2c1[N+](=O)[O-]	OX1R antag-1 73.0
Cc1cc(C(=O)CN2C(=O)NC3(CCCc4sccc43)C2=O)c(C)n1-c1ccc(Cl)cc1 (stereo not given)	OX1R antag-1 50
COc1ccc2c3c(cccc13)N(C)N=C2C	OX1R antag-1 66.3
CC1CCN(C2=C(NS(=O)(=O)c3ccc(Br)cc3)C(=O)c3ccccc3C2=O)CC1	OX1R antag-1 56
N#Cc1ccccc1NC(=O)CSc1nnc(-c2ccncc2)o1	none
CC(C)(C)c1ccc(-c2cc(-c3ccccc3O)[nH]n2)cc1	none
Cc1ccc(-n2c(-c3ccccc3)cc(/C=N/NC(=O)CC#N)c2-c2ccccc2)cc1	none
CC(C)(C)c1nc(NC(=O)Nc2ccccc2)sc1Br	CHO parental Ca 47.3, GPR7 antag 31.8, OX1R antag-2 60.0
C[C@@H]1CN(S(=O)C(C)(C)C)[C@@H](CCO)/C1=C\CCO (stereo not given in full)	none (no result: CHO parental Ca, GPR7 antag, OX1R antag-1, OX1R antag-2)
Cc1cc(C(=O)OCC(=O)NC(=O)c2cccn2C)c2ccccc2n1	CHO parental Ca 44.8
CC1CC(C)(C)Nc2ccc(OC(=O)c3ccco3)cc21 (stereo not given)	OX1R antag-1 69
CCN(CCCNC(=O)CCc1nc(-c2ccc(OC)cc2)no1)c1cccc(C)c1	OX1R antag-1 54.6
COc1ccc2sc(NC(C)=O)nc2c1	none
CCOCCCNC(=O)C(NC(=O)Cc1cccs1)c1ccc(OC)cc1 (stereo not given)	none
Cc1ccc2nsnc2c1S(=O)(=O)NCc1ccc2c(c1)OCO2	OX1R antag-1 44
C[C@@H]1CN([C@@H](C)CO)C(=O)Cc2cc(NC(=O)C3CCCCC3)ccc2O[C@H]1CN(C)S(=O)(=O)c1ccccc1	none (no result: GPR7 antag)
COc1ccc(-c2ccc3c(c2)S(=O)(=O)c2cccc(C(=O)NC[C@@H]4CCCO4)c2C3=O)cc1OC	OX1R antag-1 37 (no result: GPR7 antag)
CCCOc1ccc(C(=O)Nc2cc(S(=O)(=O)N3CCOCC3)ccc2N2CCN(CC)CC2)cc1OC	none (no result: CHO parental Ca, GPR7 antag, OX1R antag-1, OX1R antag-2)
Cc1ccccc1OCCC(=O)OCC(=O)c1c(N)n(CC(C)C)c(=O)n(C)c1=O	CHO parental Ca 46

High-throughput results as filed in PubChem BioAssay.
